Assay outcomes (PubChem)
pCIP destab – compounds decreasing mouse p/CIP protein stability | F442A p/CIP-EGFP cells, EGFP fluorescence, 16 h | 0.01% of 290,000 active | AID 1984 | Q05BA5 | decrease of EGFP signal, % at 10 µM;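 active = EGFP signal decrease of at least 30% at 10 µM or well 3 SD below plate mean, unless failing retest; inactive = the rest, including hits failing retest or dose response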
CHOP inh – inhibitors of CHOP induction in ER stress response; CHO-K1 CHOP-promoter luciferase, tunicamycin-induced, 15-18 h; inhibition, % at 10 µM; 3.8% of 220,000 active; AID 2732;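 active = compounds that reduced the stress-induced luciferase reporter signal by more than about 70% of percent inhibition, limit read from the data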;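 note: 0% = tunicamycin plus vehicle and 100% = wells without tunicamycin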
CHOP UPR activ – activators of apoptotic arm of unfolded protein response (CHOP) | CHO-CHOP luciferase reporter, UPR activation, luminescence; percent of tunicamycin response over DMSO baseline | 0.34% of 330,000 active | activation, % at 10 µM;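 active = at 10 µM dose, activation of 40% or more, normalized to positive control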;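 note: 100% = tunicamycin at 10 µg/mL and 0% = DMSO alone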
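measured by = luciferase luminescence | assay system = CHO-CHOP cells, stable luciferase reporter of PERK-eIF2a-CHOP signalling | amount = 500 reporter cells seeded per well | timing = 6 h compound exposure at 37 °C after overnight seeding | controls = positive tunicamycin 10 µg/mL, negative DMSO alone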
Dynein transport – blocks dynein driven cargo transport along microtubules | z-score, hits read low | 0.47% of 220,000 active | AID 1381 | 3617.4 mouse cells, GR-EGFP nuclear translocation imaging; test concentration mostly 20 µM; stimulated with dexamethasone, 1 µM; stronger effect = lower value;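 active = plate z-score of nuclear minus cytoplasmic receptor signal below a set negative limit, without overly bright fluorescence or cell loss, cut at about -3.5 in these data, passing the limit was not always enough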;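 note: z-score of nuclear minus cytoplasmic ring GR-EGFP intensity difference per well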
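Buffer or medium: Induction medium lacking tetracycline, stripped serum | Also added: Dexamethasone agonist, 1.0 µM final, for 30 min | Timing: 48 h induction, 1 h compound, 30 min dex at 37 °C | Detection: Formaldehyde fixation, Hoechst nuclear stain, 10x automated fluorescence imaging | Measure: Nuclear versus cytoplasmic GR-EGFP signal, averaged per well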
XBP1 UPR activ – adaptive UPR (XBP1) activation. CHO-XBP1 luciferase reporter, IRE1-XBP1 UPR activation, luminescence; percent of tunicamycin response, DMSO as zero. activation, % at 20 µM. 0.33% of 330,000 active. AID 463104;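 active = versus positive control, 20 µM dose yields 30% or more activation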;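 note: 100% = tunicamycin at 10 µg/mL and 0% = DMSO only wells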
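Signal: luciferase luminescence; Assay system: CHO-XBP1 luciferase reporter cells; Amount: one thousand reporter cells per well; Dosing: 20 µM single concentration, DMSO 1%; Benchmarks: high control tunicamycin 10 µg/mL final, low control DMSO vehicle only; Schedule: 6 h compound exposure at 37 °C, 5% CO2; Evaluation: percent activation relative to tunicamycin reference.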
B2AR ag – human beta-2 adrenergic receptor agonism by FAP | P07550 | Am2.2-beta2AR cells, FAP receptor internalization, flow cytometry | response, % (test concentration not listed) | 0.43% of 340,000 active | AID 504454;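 active = response above a set limit, near 3 SD of response in nonfluorescent compounds, cut at about 42% in these data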
Target sequence (P07550 whole entry, looked up): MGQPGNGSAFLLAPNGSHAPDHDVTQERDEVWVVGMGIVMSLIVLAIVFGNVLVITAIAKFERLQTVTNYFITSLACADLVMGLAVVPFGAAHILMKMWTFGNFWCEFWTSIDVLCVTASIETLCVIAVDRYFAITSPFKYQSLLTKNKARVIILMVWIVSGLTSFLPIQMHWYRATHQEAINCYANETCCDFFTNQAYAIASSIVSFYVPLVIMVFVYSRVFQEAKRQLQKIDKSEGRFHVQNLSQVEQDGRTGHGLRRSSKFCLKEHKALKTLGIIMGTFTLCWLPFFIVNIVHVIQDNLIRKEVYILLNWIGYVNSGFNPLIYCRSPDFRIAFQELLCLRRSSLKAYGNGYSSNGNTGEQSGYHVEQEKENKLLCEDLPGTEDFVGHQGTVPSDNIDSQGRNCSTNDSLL
* = called active by the depositor. Many of the other results were omitted from the sample, so hits are more common in it than they were.

`Clc1ccc(-n2ncc3c(N4CCCC4)ncnc32)cc1` gave pCIP destab -4, CHOP inh 78*, CHOP UPR activ -8, Dynein transport 0.12, XBP1 UPR activ -5 and B2AR ag -7.
`COc1cccc(CNC(=O)Cc2ccc(NC(=O)C3=C(C)OCCS3)cc2)c1` gave pCIP destab 8, CHOP UPR activ 5, XBP1 UPR activ -9 and B2AR ag 1.
COc1ccc(C(=O)Nc2cccc(/C=C(\CCC(=O)O)c3nc4ccccc4s3)c2)cc1 was read as pCIP destab 5, CHOP inh 83*, CHOP UPR activ 1, Dynein transport -0.86, XBP1 UPR activ -1 and B2AR ag 16.
O=C1NCC(Nc2ccccc2Cl)C(=O)N1 (stereo unspecified) was read as B2AR ag 5.
CCOC(=O)C1(CC2CCCCO2)CCN(Cc2c(C)cc(C)cc2-n2cccn2)CC1 (stereo unspecified) was read as pCIP destab -2, CHOP inh 20, CHOP UPR activ -1, Dynein transport -1.1, XBP1 UPR activ -2 and B2AR ag 10.
CCOc1ccc(NC(=O)CSc2nnc(COc3c(C)cccc3C)o2)cc1 was read as pCIP destab -9, CHOP inh 87*, CHOP UPR activ 1, Dynein transport -0.62, XBP1 UPR activ -1 and B2AR ag -1.
For O=C(O)c1cccc(N2C(=O)/C(=C/c3ccc(SCc4ccc(Cl)cc4)o3)SC2=S)c1 the results were pCIP destab -11, CHOP inh 75*, Dynein transport -0.1 and B2AR ag -32.
COc1cc(OC)c(C=CC(=O)c2ccccc2O)c(OC)c1 was read as B2AR ag 2.
Screening COc1cc2c(cc1NC(=O)CN(C)Cc1nc3ccccc3c(=O)[nH]1)oc1ccccc12 returned pCIP destab 15, CHOP inh 74*, CHOP UPR activ 5, Dynein transport 1.2, XBP1 UPR activ 4 and B2AR ag 8.
`Brc1cccc(-c2nnc(-c3ccccc3)o2)c1` gave pCIP destab 10, CHOP inh 75*, CHOP UPR activ 3, Dynein transport 1.2, XBP1 UPR activ 0 and B2AR ag -5.
COc1cccc(CNC(=O)CSc2nc3ccc(C)cc3[nH]2)c1 was read as pCIP destab -20, CHOP UPR activ 0, XBP1 UPR activ -2 and B2AR ag -9.
O=C1/C(=C/c2cccc([N+](=O)[O-])c2)CCc2ccccc21 was read as pCIP destab -9, CHOP inh 16, CHOP UPR activ 4, Dynein transport -1.5, XBP1 UPR activ 2 and B2AR ag 24.
For CCc1nnc(SCC(=O)NC2CCCCC2)nc1CC the results were pCIP destab -3, CHOP inh -5, CHOP UPR activ 0, Dynein transport -0.62, XBP1 UPR activ 1 and B2AR ag -9.
`CC(C)(C)C(=O)Cn1ncc(N2CCOCC2)c(Cl)c1=O` gave pCIP destab -6, CHOP UPR activ 3, XBP1 UPR activ 0 and B2AR ag -6.
Cc1ccc(-n2nnnc2SCC(=O)NC(=O)Nc2ccc3c(c2)OCCO3)cc1 was read as pCIP destab -21, CHOP inh 15, CHOP UPR activ 4, Dynein transport -0.51, XBP1 UPR activ 0 and B2AR ag -8.
Screening Cc1ccc(N2C(=O)/C(=C/c3cccnc3)SC2=S)cc1 returned pCIP destab -3, CHOP inh 76*, CHOP UPR activ 1, Dynein transport 0.55, XBP1 UPR activ 0 and B2AR ag 18.
`O=C(Nc1c2c(nn1-c1ccccc1)CS(=O)C2)c1ccc(Br)o1` (stereo unspecified) gave pCIP destab -3, CHOP UPR activ -3, XBP1 UPR activ -5 and B2AR ag -2.
O=C(Nc1nncs1)c1cc2c(s1)CCC2 was read as pCIP destab 16, CHOP inh 6, CHOP UPR activ 4, Dynein transport -1.1, XBP1 UPR activ -1 and B2AR ag 2.
Screening Cc1ccc(Cl)cc1N1CCN(C(=O)CSc2nnc3n2C(C)(C)Cc2ccccc2-3)CC1 returned pCIP destab -20, CHOP inh 81*, CHOP UPR activ 9, Dynein transport 0.21, XBP1 UPR activ 7 and B2AR ag 6.
COc1ccc(OC)c(-c2nnc3n2N=C(c2ccc(OC)c(OC4CCCC4)c2)CS3)c1 was read as CHOP UPR activ 2, XBP1 UPR activ 14 and B2AR ag 26.
For C=CCNc1nnnc2c1sc1nc(N3CCOCC3)c3c(c12)CCCC3 the results were pCIP destab -32, CHOP inh -22, CHOP UPR activ 2, Dynein transport -0.25, XBP1 UPR activ 4 and B2AR ag -8.
Screening Fc1ccc(CNc2nc(-c3ccccc3)nc3ccccc23)cc1 returned pCIP destab -1, CHOP inh 73*, CHOP UPR activ -2, Dynein transport 2.6, XBP1 UPR activ -4 and B2AR ag -11.
`CC(/C=C/c1cccc(Oc2ccc(F)cc2)c1)N(O)C(N)=O` (stereo unspecified) gave CHOP inh -12.
Screening Cc1ccc(C(=O)c2cc3c(cc2N)OCCO3)cc1 returned pCIP destab 4, CHOP inh 73*, CHOP UPR activ 0, Dynein transport -0.21, XBP1 UPR activ 0 and B2AR ag -5.
`Cc1c(C)n2c(SCC(=O)N3CCN(c4ccccc4)CC3)nnc2[nH]c1=O` gave CHOP UPR activ 0, XBP1 UPR activ -3 and B2AR ag 1.
Screening Cc1ccc(-c2noc(CCCC(=O)Nc3cccnc3)n2)cc1 returned pCIP destab -16, CHOP inh 78*, CHOP UPR activ -5, Dynein transport -0.82, XBP1 UPR activ -1 and B2AR ag -6.
Screening CN1/C(=C\C(=O)COc2ccc3c(c2)OCO3)C(C)(C)c2ccccc21 returned pCIP destab -13, CHOP inh 85*, CHOP UPR activ -4, Dynein transport -1.7, XBP1 UPR activ -2 and B2AR ag -15.
For CCOc1ccc(S(=O)(=O)n2cc(-c3ccc(F)cc3)c(N)n2)cc1 the results were pCIP destab -6, CHOP inh 95*, CHOP UPR activ 2, Dynein transport -0.27, XBP1 UPR activ 0 and B2AR ag -11.
CCOc1ccc(C(=O)NC2CC(=O)N(c3ccc4c(c3)OCCO4)C2)cc1 (stereo unspecified) was read as CHOP UPR activ 2, XBP1 UPR activ 2 and B2AR ag -5.
